Measurements of several laboratories.
Compare with care: the assays were run in different laboratories.
Target: Death-associated protein kinase 3 (DAPK3, Homo sapiens, UniProt O43293)

With `Cc1cc(NC(=O)c2cccc(S(F)(F)(F)(F)F)c2)cc(-n2ccn3nc(-c4cccnc4)cc23)c1` the remaining binding was 100% (cell-free assay; competition with immobilised ligand; 1 µM).
`CCN(CC)c1ccc(C2=NNC(=O)CC2C)cc1[N+](=O)[O-]` (stereo not shown) gave a remaining activity of 100% (enzyme activity; inhibitor; 10 µM).
`CS(=O)(=O)CCNCc1ccc(-c2ccc3ncnc(Nc4ccc(OCc5cccc(F)c5)c(Cl)c4)c3c2)o1` gave a remaining signal of 97.4% (cell-free assay; 0.5 µM).
`Cn1c2c(c3ccc(Cl)c(Cl)c31)C(C#N)C1(CCNCC1)NC2=O` (racemic) has a ΔTm of > 8 °C (thermal stability; DSF; 10 µM).
`Cc1nc(C2CCN(C(=O)c3ccc(OC(F)(F)F)cc3N)CC2)c2ncc(N3CCN(C)CC3)cc2n1` has a remaining binding of 100% (cell-free assay; competition with immobilised ligand; 1 µM).
With `O=C1NC(=O)c2cc(Nc3ccc(F)cc3)c(Nc3ccc(F)cc3)cc21` the remaining signal was 101% (cell-free assay; 0.5 µM).
The remaining activity of `Cc1sc(C(=O)NC2COC2)cc1-n1cc(NC(=O)Nc2c(F)cccc2Cl)cn1` is reported as 101% (enzyme activity; inhibitor; 10 µM).
The remaining activity of `CC(C)(C)c1nc2c(s1)c1nc(N)ncc1c1ccc(NS(=O)(=O)c3c(F)cccc3F)c(F)c12` is reported as 58% (enzyme activity; inhibitor; radiometric; 1 µM).
The remaining binding of `COc1cc(-c2cn(C3CCc4ccccc4N(CC(F)(F)F)C3=O)nn2)ccc1-n1ccc(C)n1` (stereo not shown) is reported as 100% (cell-free assay; competition with immobilised ligand; 1 µM).
With `COc1cc(Cl)c(C(=O)N[C@@H](CN[C@H]2CC[C@@H](N)CC2)Cc2ccc(C#N)cc2)cc1-c1ccc(CN[C@H](C)c2ccc(C)cc2)o1` the remaining activity was 89% (enzyme activity; inhibitor; 1 µM).
`CNC(=O)c1cc(Oc2ccc(NC(=O)Nc3ccc(Cl)c(C(F)(F)F)c3)cc2)ccn1` gave a remaining signal of 92.9% (cell-free assay; 0.5 µM).
With `Cc1nc(Cc2cccc(C(F)(F)F)c2)sc1-c1ccc(C(N)=O)nc1` the remaining binding was 88% (cell-free assay; competition with immobilised ligand; 1 µM).
For `Oc1cccc(-c2nc(N3CCOCC3)c3oc4ncccc4c3n2)c1`, the remaining signal was 93.1% (cell-free assay; 0.5 µM).
With `COc1cc2ncnc(Nc3ccc(Oc4ccccc4)c(C)c3C)c2cc1OC` the inhibition was 1% (enzyme activity; inhibitor; 1 µM).
The inhibition of `CCN(CC)CCNC(=O)c1c(C)[nH]c(/C=C2\C(=O)Nc3ccc(F)cc32)c1C` is reported as 35% (enzyme activity; inhibitor; 0.3 µM).
`COc1cc(-c2cc(-c3ccc(N4CCNCC4)cc3)cnc2C)cc(OC)c1OC` gave an inhibition of 2% (enzyme activity; inhibitor; 1 µM).
With `N#CC1(c2ccccn2)CCN(Cc2cc(C(=O)N3CCCC3)c(=O)n3ccccc23)CC1` the remaining binding was 86% (cell-free assay; competition with immobilised ligand; 1 µM).
`Cc1ccc(Nc2nccc(N(C)c3ccc4c(C)n(C)nc4c3)n2)cc1S(N)(=O)=O` has an inhibition of -7% (enzyme activity; inhibitor; 0.3 µM).
For `COc1cc2ncnc(Nc3ccc(F)c(Cl)c3)c2cc1OCCCN1CCOCC1`, the remaining signal was 95.7% (cell-free assay; 0.5 µM).
`CN1CC(Oc2cnc(C#N)cc2-c2ccn3nc(NC(=O)C4CC4)cc3c2)C1` has an inhibition of 4% (enzyme activity; inhibitor; 1 µM).
`O=C(Nc1cccnn1)N1CCC(=Cc2cccc(Oc3ccc(C(F)(F)F)cn3)c2)CC1` has a remaining binding of 79% (cell-free assay; competition with immobilised ligand; 1 µM).
For `Cc1cc(NC(=O)c2cccc3cc(-c4cccc5[nH]nc(N)c45)ccc23)ccc1F`, the activity vs control was 105% (enzyme activity; inhibitor; 0.1 µM).
